Published values of several laboratories.
Protocols differ between the studies behind these lines. Converted amounts (≈) assume the structure as drawn.
Organism: Escherichia coli
Read-out: microbial growth

| Compound | test | test system | conditions | MIC |
| --- | --- | --- | --- | --- |
| COC(=O)c1cc(-c2cccc(NC(=O)Nc3cc(OC)ccc3OC)c2)on1 | broth dilution | ATCC25922 | – | > 64 µg/mL |
| C[n+]1c(/C=C/c2c[nH]c3ccccc23)cc(/C=C2\Sc3ccccc3N2CCCN2CCOCC2)c2ccccc21.[I-] | broth dilution | ATCCBAA2469 | – | 64 µg/mL |
| CN[C@@H]1[C@H](O)[C@H](NC)[C@H]2O[C@@]3(O)C(=O)C[C@@H](C)O[C@H]3O[C@@H]2[C@H]1O | broth dilution | K12, K12 | – | 25 µg/mL (≈ 75.2 µM) |
| CCCCCCC#Cc1cncc(-c2nnc(Sc3ccc([N+](=O)[O-])cc3[N+](=O)[O-])n2C)c1 | – | – | – | ≥ 20 µg/mL |
| CC1CCN(CCCN2/C(=C/c3cc[n+](C)c4ccccc34)Sc3ccccc32)CC1.[I-] | broth dilution | ATCCBAA2469 | – | 0.5 µg/mL |
| COC(=O)c1cc(-c2cccc(NC(=O)Nc3ccc(C(F)(F)F)cc3)c2)on1 | broth dilution | ATCC25922 | – | > 64 µg/mL |
| C[C@H](CCC(=O)NCCCNCCCCNCCCN)[C@H]1CC[C@H]2[C@@H]3CC=C4C[C@@H](O)CC[C@]4(C)[C@H]3CC[C@]12C | broth dilution | MG1655 | 20 h | 64 µg/mL (≈ 115 µM) |
| COC(=O)c1cc(-c2cccc(NC(=O)Nc3ccccc3F)c2)on1 | broth dilution | ATCC25922 | – | > 64 µg/mL |
| Fc1c(F)c(F)c(-c2c(F)c(F)c(F)c(F)c2F)c(F)c1F | – | ATCC25922 | – | > 250 µg/mL |
| CC1(C)S[C@@H]2[C@H](NC(=O)[C@H](N)c3ccccc3)C(=O)N2[C@H]1C(=O)O | broth dilution | MDR | 16 h | 32 µg/mL (≈ 91.6 µM) |
| COC(=O)c1cc(-c2cccc(NC(=O)Nc3c(C)cccc3C)c2)on1 | broth dilution | ATCC25922 | – | > 64 µg/mL |
| COc1cccc(OC)c1C(=O)N[C@@H]1C(=O)N2[C@@H]1SC(C)(C)[C@@H]2C(=O)O | broth dilution | ATCCBAA2469 | – | > 2050 µg/mL |
| COc1cc(O)c2c(c1)/C=C/C[C@H](O)[C@H](O)C(=O)/C=C/C[C@H](C)OC2=O | – | – | – | > 500 µg/mL |
| Oc1cc(Cl)ccc1Oc1ccc(Cl)cc1Cl | – | – | – | > 3.2 µg/mL |
| CC1(C)S[C@@H]2[C@H](NC(=O)[C@H](N)c3ccccc3)C(=O)N2[C@H]1C(=O)O | broth dilution | ATCCBAA2469 | – | > 64 µg/mL |
| C[C@H]1COc2c(N3CCN(C)CC3)c(F)cc3c(=O)c(C(=O)O)cn1c23 | broth dilution | ATCC25922 | – | 0.0156 µg/mL (≈ 0.0432 µM) |
| CSc1ccc(/C=C/c2cc(/C=C3\Sc4ccccc4N3CCCN3CCCC3)c3ccccc3[n+]2C)cc1.[I-] | broth dilution | ATCCBAA2469 | – | 32 µg/mL |
| CCCCCCCCCCCC(=O)OC[C@H]1O[C@@H](n2cc(C)c(=O)[nH]c2=O)C[C@@H]1O | broth dilution | – | – | 2 µg/mL (≈ 4.71 µM) |
| COC(=O)c1cc(-c2ccc(OC)c(NC(=O)Nc3ccc(Cl)c(Cl)c3)c2)on1 | broth dilution | ATCC25922 | – | > 64 µg/mL |
